Measurements taken from ChEMBL document CHEMBL1121814, “Monophenolic 2-(dipropylamino)indans and related compounds: central dopamine-receptor stimulating activity” (1981).
The source made the active and inactive calls.

Key:
Canis familiaris [1] = organism: Canis familiaris; experiment: Total dose at which the animal vomits; format: functional, Canis lupus familiaris
In short: (§1)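 Four female beagles (8–15 kg) with free access to food and water, not pretreated. Drug was infused iv at constant rate into the cephalic vein. The rate (k0) was set so that vomiting would be expected about 10 min after the start of infusion. The total dose infused at vomiting was recorded. Relative k0 is the compound's k0 divided by the apomorphine k0.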

Rattus norvegicus [2] = organism: Rattus norvegicus; experiment: Motor activity in reserpinized rats at the biochemical ED100 dose level expressed as accumulation counts per 60 min; format: functional
In short: (§2)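 Male Sprague–Dawley rats (200–350 g) pretreated with reserpine 10 mg/kg ip 6 h beforehand. Drugs in saline given sc at doses matching the biochemical ED50 and ED100 for the DA-synthesis decrease. Each rat was caged singly in a photocell motility meter right after dosing and counts were accumulated over 60 min, testing between 1 and 6 p.m. Means ± SEM, n = 3–4, compared by ANOVA then Student's t test.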

Rattus norvegicus [3] = organism: Rattus norvegicus; experiment: Motor activity in reserpinized rats at the biochemical ED50 dose level expressed as accumulation counts per 60 min; format: functional; in short: as §2
Rattus norvegicus [4] = organism: Rattus norvegicus; experiment: Estimated dose giving an approximately maximal decrease of the DA synthesis rate; format: functional
In short: (§3)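 Male Sprague–Dawley rats (200–350 g) were reserpinized, then given the drug sc in saline at four to six dose levels. NSD 1015 (100 mg/kg ip) was given 30 min before death to block decarboxylase. DOPA accumulation was measured spectrophotometrically in the limbic system and striatum as an index of DA synthesis rate. ED50 and ED100 were read from separate dose–response curves for each brain area. Experiments ran 9–12 a.m.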

Rattus norvegicus [5] = organism: Rattus norvegicus; experiment: Estimated dose giving a half-maximal decrease of the DA synthesis rate in the striatum of rat brain; format: functional; in short: as §3
Rattus norvegicus [6] = organism: Rattus norvegicus; experiment: Estimated dose giving a half-maximal decrease of the DA synthesis rate in the limbic system of rat brain; format: functional; in short: as §3
Canis familiaris [7] = organism: Canis familiaris; experiment: Emetic activity in dogs given as total dose at which the animal vomits; format: functional, Canis lupus familiaris; in short: as §1
Canis familiaris [8] = experiment: Relative rate of administration of compound in dogs; format: functional, Canis lupus familiaris; in short: as §1
Rattus norvegicus [9] = experiment: Estimated dose giving an approximately maximal decrease of the DA synthesis rate; I = Inactive (>45 umol/kg); format: functional, organism-based
In short: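 Male Sprague-Dawley rats (200–350 g) pretreated with reserpine. Compounds dissolved in saline and given sc at four to six dose levels. Aromatic L-amino acid decarboxylase inhibited with NSD 1015 (100 mg/kg ip, 30 min before death). Brain DOPA measured spectrophotometrically as an index of DA synthesis rate. Experiments run 9–12 a.m. Dose read from separate dose–response curves for each brain area.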

Rattus norvegicus [10] = experiment: Estimated dose giving a half-maximal decrease of the DA synthesis rate in the limbic system of rat brain; I = Inactive (>45 umol/kg); format: functional, organism-based; in short: as §3
Rattus norvegicus [11] = experiment: Estimated dose giving a half-maximal decrease of the DA synthesis rate in the striatum of rat brain; I = Inactive (>45 umol/kg); format: functional, organism-based; in short: as §3
Canis lupus familiaris = experiment: Emetic activity in dogs by constant-rate intravenous infusion was measured

Row | Compound | TED (Canis familiaris [1]) [nM/kg] | Accumulation counts (Rattus norvegicus [2]) | Accumulation counts (Rattus norvegicus [3]) | ED100 (Rattus norvegicus [4]) [nM/kg] | ED50 (Rattus norvegicus [5]) [µmol/kg] | ED50 (Rattus norvegicus [6]) [µmol/kg] | TED (Canis familiaris [7]) [nM/kg] | rel ko (Canis familiaris [8]) | ED100 (Rattus norvegicus [9]) | ED50 (Rattus norvegicus [10]) | ED50 (Rattus norvegicus [11]) | rel ko (Canis lupus familiaris)
1 | CCCN(CCC)C1CCc2c(O)cccc2C1 (centres undefined) [5-OH-DPAT] | 4.7 | 76 | 25 | 40 | 0.009 | 0.011 | – | – | – | – | – | –
2 | CCCN(CCC)C1Cc2ccc(O)cc2C1 (centres undefined) | – | 89 | 23 | 6500 | 1.44 | 1.25 | 247 | 9.9 | – | – | – | –
3 | CCCN(CCC)CC1CCc2c(O)cccc2C1 (centres undefined) | – | – | – | – | – | – | – | – | inactive | inactive | inactive | –
4 | CN1CCc2cccc3c2[C@H]1Cc1ccc(O)c(O)c1-3 [APOMORPHINE] | 32.3 | 64 | 24 | 230 | 0.044 | 0.041 | – | – | – | – | – | 1
5 | CCCN(CCC)C1CCCc2c(O)cccc2C1 (centres undefined) | – | – | – | – | – | – | – | – | inactive | inactive | inactive | –
6 | CCCN(CCC)CC1Cc2cccc(O)c2C1 (centres undefined) | – | 89 | 25 | 4500 | 0.96 | 0.67 | 292 | 9.1 | – | – | – | –
7 | CCCN(CCC)C1Cc2cccc(O)c2C1 (centres undefined) | 25 | 108 | 13 | 350 | 0.063 | 0.059 | – | – | – | – | – | –
